Experimental findings from ChEMBL document CHEMBL1146030, “Identification of thieno[3,2-b]pyrroles as allosteric inhibitors of hepatitis C virus NS5B polymerase” (Bioorg Med Chem Lett, 2006) are described below.

The source made the active and inactive calls. The rule behind the calls is not given here.

Data set [1] deals with RNA-directed RNA polymerase (Hepacivirus hominis, UniProt O39930). Kind of data set: Inhibition of HCV BK NS5B deltaC55 RNA dependent RNA polymerase. Also on record: species or system Hepatitis C virus (isolate BK). The essentials: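 Purified NS5B ΔC55 enzyme from HCV genotype BK strain, assayed with heterogeneous template RNA; IC50 determined with a modified literature protocol.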

The subject of data set [2] is Hepatitis C virus. Kind of data set: Inhibition of HCV RNA replication in Huh7 cells up to 100 uM. The class given is functional, organism-based. The conditions noted are these: Hepacivirus hominis; Huh-7.
For data set [3], the system named is Hepatitis C virus. Nature of the data set: Inhibition of HCV RNA replication in Huh7 cells in presence of 10% fetal calf serum. The class given is functional, organism-based, Hepacivirus hominis. As to conditions: Huh-7.
The nature of data set [4]: Partition coefficient, log D at pH 7.4. As to conditions: octanol/water.

Sequence of RNA-directed RNA polymerase (O39930 whole entry): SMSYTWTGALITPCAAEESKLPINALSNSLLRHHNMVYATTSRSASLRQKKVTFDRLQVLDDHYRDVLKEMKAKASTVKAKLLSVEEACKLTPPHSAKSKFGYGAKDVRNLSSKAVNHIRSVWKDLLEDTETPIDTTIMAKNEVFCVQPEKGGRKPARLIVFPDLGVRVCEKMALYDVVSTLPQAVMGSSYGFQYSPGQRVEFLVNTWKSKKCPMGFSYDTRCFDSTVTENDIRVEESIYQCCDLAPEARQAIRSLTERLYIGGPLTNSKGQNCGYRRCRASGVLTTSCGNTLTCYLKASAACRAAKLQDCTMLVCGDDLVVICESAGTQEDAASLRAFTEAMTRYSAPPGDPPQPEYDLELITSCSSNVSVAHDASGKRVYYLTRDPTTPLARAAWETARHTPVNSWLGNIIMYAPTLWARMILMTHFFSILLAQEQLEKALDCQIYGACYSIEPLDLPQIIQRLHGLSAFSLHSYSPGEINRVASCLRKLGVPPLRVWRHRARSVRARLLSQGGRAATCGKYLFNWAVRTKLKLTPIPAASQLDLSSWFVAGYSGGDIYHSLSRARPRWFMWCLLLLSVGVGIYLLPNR

As for `O=C(O)c1ccc2nc(-c3ccccc3)c(C3CCCCC3)cc2c1`, the IC50 (as a rule, the concentration needed to halve the response being measured) in data set [1] amounted to 4.8 µM. The result in the data set on Hepatitis C virus [2] was inactive.

As to `O=C(O)c1c[nH]c2c(C3CCCCC3)c(-c3ccccc3)nc-2c1`, the midpoint of inhibition in data set [1], the IC50, lay at 1.9 µM. Besides, the EC50 – broadly, the concentration that produces a half-maximal response – with Hepatitis C virus [3] was determined as 48.2 µM. For the same compound, the logD (commonly the decadic logarithm of the distribution of all forms, ionised or not, between an organic phase and buffer at a given pH) in data set [4] amounted to 2.5.

`CN(C)C(=O)Cn1c(-c2ccccc2)c(C2CCCCC2)c2ncc(C(=O)O)cc21`: the IC50 in data set [1] is 2.2 µM. Further, the 50% effective concentration (EC50) with Hepatitis C virus [3] is greater than 50 µM. In data set [4], this compound came in with a pH-dependent lipophilicity (logD) of 0.8.

`CN(C)C(=O)Cn1c(-c2ccccc2)c(C2CCCCC2)c2cc(C(=O)O)sc21` gave an IC50 in data set [1] of 0.23 µM. Moreover, in the data set with Hepatitis C virus [3], the EC50 was determined as 9.5 µM.

Consider `O=C(O)c1cc2nc(-c3ccccc3)n(C3CCCCC3)c2s1`, for which, in data set [1], the IC50 was found to be 17.2 µM. The outcome in the data set with Hepatitis C virus [2] was inactive.

For the compound `O=C(O)c1ccc2c(C3CCCCC3)c(-c3ccccc3)n(CC(=O)N3CCOCC3)c2c1`, in the data set on Hepatitis C virus [3], the EC50 came to 0.8 µM.

Take `CN(C)C(=O)Cn1c(-c2ccccc2)c(C2CCCCC2)c2sc(C(=O)O)cc21`: the IC50 in data set [1] was 0.058 µM. Moreover, the EC50 with Hepatitis C virus [3] worked out at 2.9 µM.

In turn, `COc1ccc(-c2nc(/C=C/C(=O)O)cn2C2CCCCC2)cc1` returned an IC50 in data set [1] of 77.3 µM. For the same compound, in the data set on Hepatitis C virus [2], the result was inactive.

`COc1ccc(-c2nc3cc(C(=O)O)ccc3n2C2CCCCC2)cc1` had an IC50 in data set [1] of 11.2 µM. The EC50 in the data set on Hepatitis C virus [3] was greater than 50 µM.

Take `O=C(O)c1ccc2c(C3CCCCC3)c(-c3ccccc3)[nH]c2c1`: in the data set with Hepatitis C virus [3], the EC50 was found to be 6.7 µM.

`O=C(O)c1cc2[nH]c(-c3ccccc3)c(C3CCCCC3)c2s1` showed an IC50 in data set [1] of 0.066 µM. The EC50 in the data set with Hepatitis C virus [3] is 11.2 µM. The same compound showed a logD in data set [4] of 3.4.

In data set [1], `O=C(O)c1ccc2c(C3CCCCC3)c(-c3ccccc3)[nH]c2n1` showed an IC50 of 0.15 µM. Further, the EC50 with Hepatitis C virus [3] was determined as 16.8 µM. In data set [4], the logD turned out to be 3.3.

In turn, `O=C(O)c1ccc2c(C3CCCCC3)c(-c3ccccc3)cn2c1` came in with an IC50 in data set [1] of 0.094 µM. The result in the data set on Hepatitis C virus [2] was inactive.

The compound `O=C(O)c1cc2c(nc(-c3ccccc3)n2C2CCCCC2)s1` came in with an IC50 in data set [1] of 13.8 µM. Besides, the result with Hepatitis C virus [2] was inactive.

As to `O=C(O)c1cc2nc(-c3ccccc3)n(C3CCCCC3)c2[nH]1`, in data set [1], the IC50 was greater than 50 µM. For the same compound, in the data set with Hepatitis C virus [2], the outcome was inactive.

Turning to `O=C(O)c1cc2c(C3CCCCC3)c(-c3ccccc3)[nH]c2s1`, inhibition in data set [1] was half-maximal at 0.12 µM (IC50). The EC50 in the data set on Hepatitis C virus [3] is 19.5 µM.

In data set [1], `CN(C)C(=O)Cn1c(-c2ccccc2)c(C2CCCCC2)c2ccc(C(=O)O)nc21` returned an IC50 of 0.32 µM. Moreover, in the data set with Hepatitis C virus [3], the EC50 is 9.8 µM. The compound also came in with a logD in data set [4] of 1.1.

`O=C(O)c1ccc2cc(C3CCCCC3)c(-c3ccccc3)nc2c1` yielded an IC50 in data set [1] greater than 50 µM. For the same compound, the outcome in the data set with Hepatitis C virus [2] was inactive.

For the compound `O=C(O)c1ccc2c(c1)nc(-c1ccccc1)n2C1CCCCC1`, the IC50 in data set [1] amounted to 6.5 µM. Also, the EC50 with Hepatitis C virus [3] is greater than 50 µM.
